Assay results: ChEMBL document CHEMBL1817651, “Neuroprotective effects of linarin through activation of the PI3K/Akt pathway in amyloid-β-induced neuronal cell death” (2011)
Calls of active or inactive are those of the source. No cut-off for these calls is given here.

Key:
PC-12 [1] = test: Cytoprotective activity in amyloid beta-induced apoptosis in rat PC12 cells at 10 uM administered 1 hr prior to amyloid beta challenge measured after 24 hrs by using Annexin V/PI staining based flow cytometric analysis; format: functional
How it was run: (§1)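 Cells were stained with Annexin V-FITC/PI for 15 min in the dark at room temperature and analysed by flow cytometry. Annexin+/PI− cells were scored early apoptotic and double-positive cells late apoptotic. Mean ± SD of triplicate independent experiments.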

PC-12 [2] = test: Neuroprotective activity in amyloid beta-induced cytotoxicity in rat PC12 cells assessed as cell viability pretreated 1 hrs prior to amyloid beta challenge measured after 24 hrs by MTT assay; format: functional, cell-based
How it was run: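 PC12 cells at 0.5 × 10^4 per well, serum-starved 12 h, then pretreated 1 h with 0.1, 1.0 or 10 µM. Viability was read by MTT (5 mg/ml, 4 h, 37 °C), with formazan dissolved in DMSO and A570 measured. Mean ± SD of triplicate experiments.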

[3] = biological target: T1, Acetylcholinesterase (Rattus norvegicus) (UniProt P37136); test: Inhibition of AChE activity in amyloid beta25-35-induced rat PC12 cells at 0.1 to 10 uM, 1 hrs prior to induction after 24 hrs by Ellman assay; format: cell-based; settings: PC-12
T1 sequence (whole entry): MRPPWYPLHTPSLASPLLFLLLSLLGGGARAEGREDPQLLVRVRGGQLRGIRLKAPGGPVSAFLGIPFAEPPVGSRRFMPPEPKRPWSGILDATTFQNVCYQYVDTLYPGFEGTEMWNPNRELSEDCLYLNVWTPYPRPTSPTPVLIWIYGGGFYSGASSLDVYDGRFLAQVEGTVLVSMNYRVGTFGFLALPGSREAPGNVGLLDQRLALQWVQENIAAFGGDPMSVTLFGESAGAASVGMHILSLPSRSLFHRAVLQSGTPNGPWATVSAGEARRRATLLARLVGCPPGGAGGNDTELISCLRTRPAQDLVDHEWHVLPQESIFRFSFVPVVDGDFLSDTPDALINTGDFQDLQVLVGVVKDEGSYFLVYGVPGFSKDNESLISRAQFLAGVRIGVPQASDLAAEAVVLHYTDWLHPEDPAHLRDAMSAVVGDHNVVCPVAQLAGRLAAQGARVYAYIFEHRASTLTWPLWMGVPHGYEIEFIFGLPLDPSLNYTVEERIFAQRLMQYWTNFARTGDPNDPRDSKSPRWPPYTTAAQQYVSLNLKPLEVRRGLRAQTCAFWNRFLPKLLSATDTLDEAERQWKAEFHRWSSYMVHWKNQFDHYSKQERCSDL
How it was run: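 Rat PC12 cells in DMEM/10% FBS, serum-starved 12 h, were pretreated 1 h, then exposed 24 h to 30 µM Aβ25-35 (1 mM in water, pre-aggregated 72 h at 37 °C). Lysates were made in high ionic strength buffer (1 M NaCl, Triton X-100, EDTA) and spun 12,000 rpm 20 min at 4 °C. AChE activity in the supernatant was read by Ellman method; three independent experiments.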

PC-12 [4] = test: Cytoprotective activity in amyloid beta-induced apoptosis in rat PC12 cells at 0.1 uM administered 1 hr prior to amyloid beta challenge measured after 24 hrs by using Annexin V/PI staining based flow cytometric analysis; format: functional; how it was run: as §1
PC-12 [5] = test: Cytoprotective activity in amyloid beta-induced apoptosis in rat PC12 cells at 1 uM administered 1 hr prior to amyloid beta challenge measured after 24 hrs by using Annexin V/PI staining based flow cytometric analysis; format: functional; how it was run: as §1
PC-12 [6] = test: Cytoprotective activity in amyloid beta-induced apoptosis in rat PC12 cells administered 1 hr prior to amyloid beta challenge measured after 24 hrs by using Annexin V/PI staining based flow cytometric analysis; format: functional, cell-based; how it was run: as §1
PC-12 [7] = test: Inhibition of amyloid beta-induced mitochondrial dysfunction in rat PC12 cells at 0.1 to 10 uM administered 1 hr prior to amyloid beta challenge measured after 24 hrs using JC1 fluorescent dye based flow cytometeric analysis; format: functional, cell-based
How it was run: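 Cells were loaded with JC-1 for 20 min at 37 °C, pelleted at 600g, resuspended in PBS and analysed by flow cytometry on FL1 (525 nm) and FL2 (575 nm). Membrane potential was expressed as the green/red fluorescence ratio. Mean ± SD, triplicate.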

PC-12 [8] = test: Inhibition of amyloid beta-induced apoptosis in rat PC12 cells assessed as decrease in caspase-3 dependent cleavage of Ac-DEVD-pNA administered 1 hr prior to amyloid beta challenge measured after 24 hrs by spectrophotometric analysis; format: functional, cell-based
How it was run: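 Released pNA was read at 405 nm. Activity was normalised to protein and expressed as fold over control cells. Mean ± SD of triplicate experiments.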

PC-12 [9] = test: Neuroprotective effect against amyloid beta-induced apoptosis in rat PC12 cells assessed as upregulation of PI3K-mediated Akt phosphorylation administered 1 hr prior to amyloid beta challenge measured after 24 hrs by Western blotting; format: functional, cell-based
How it was run: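 Lysate protein (20 or 30 µg) was run on 12% SDS-PAGE and blotted to nitrocellulose. Blots were probed for p-Akt Ser473 and total Akt (1:1000), with β-actin or GAPDH as loading control, and detected by ECL. Densitometry, mean ± SD, triplicate.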

[10] = biological target: RAC-alpha serine/threonine-protein kinase (Rattus norvegicus) (UniProt P47196); test: Induction of PIK3-mediated Akt phosphorylation in amyloid beta-induced rat PC12 cells at 10 uM, treated 1 hrs prior to amyloid beta challenge measured after 24 hrs by Western blotting in presence of PI3K inhibitor LY294002 before compound addition; format: cell-based; settings: PC-12
Chain of RAC-alpha serine/threonine-protein kinase (Rattus norvegicus) (P47196 whole entry): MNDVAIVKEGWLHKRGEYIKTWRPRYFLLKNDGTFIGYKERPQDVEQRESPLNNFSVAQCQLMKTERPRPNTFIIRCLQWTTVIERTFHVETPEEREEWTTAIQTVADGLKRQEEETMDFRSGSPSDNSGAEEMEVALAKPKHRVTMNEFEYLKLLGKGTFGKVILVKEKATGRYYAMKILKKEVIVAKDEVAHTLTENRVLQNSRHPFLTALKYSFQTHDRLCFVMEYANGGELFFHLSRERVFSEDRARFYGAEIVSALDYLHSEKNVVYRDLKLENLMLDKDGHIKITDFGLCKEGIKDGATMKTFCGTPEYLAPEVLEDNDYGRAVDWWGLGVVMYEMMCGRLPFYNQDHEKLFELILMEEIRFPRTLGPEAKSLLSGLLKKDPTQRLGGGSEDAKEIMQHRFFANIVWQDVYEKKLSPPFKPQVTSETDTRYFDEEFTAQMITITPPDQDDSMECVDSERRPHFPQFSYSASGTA
How it was run: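 Lysates (20 or 30 µg) were run on 12% SDS-PAGE and immunoblotted for p-Akt and total Akt (1:1000) with ECL detection. Densitometry, mean ± SD of triplicate experiments.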

[11] = biological target: Glycogen synthase kinase-3 beta (Rattus norvegicus) (UniProt P18266); test: Increase in GSK3 beta phosphorylation at Ser9 in amyloid beta-induced rat PC12 cells at 0.1 to 10 uM administered 1 hrs prior to amyloid beta challenge measured after 24 hrs by Western blotting; format: cell-based; settings: PC-12
Chain of Glycogen synthase kinase-3 beta (Rattus norvegicus) (P18266 whole entry, looked up): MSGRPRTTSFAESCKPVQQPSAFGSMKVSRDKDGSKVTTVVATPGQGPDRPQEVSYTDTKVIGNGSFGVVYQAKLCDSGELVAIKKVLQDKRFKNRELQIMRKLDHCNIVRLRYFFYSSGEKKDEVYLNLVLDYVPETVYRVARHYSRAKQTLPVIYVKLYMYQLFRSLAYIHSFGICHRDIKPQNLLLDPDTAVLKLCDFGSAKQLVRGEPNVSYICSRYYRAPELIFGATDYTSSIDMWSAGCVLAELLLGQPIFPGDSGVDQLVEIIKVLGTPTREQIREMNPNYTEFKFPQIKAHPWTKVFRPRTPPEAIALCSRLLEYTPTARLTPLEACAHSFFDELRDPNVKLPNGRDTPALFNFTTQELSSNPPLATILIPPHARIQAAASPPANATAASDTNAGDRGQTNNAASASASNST
How it was run: (§2)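 Lysates (20 or 30 µg) were run on 12% SDS-PAGE and immunoblotted for pSer9 GSK-3β and total GSK-3β (1:1000), with β-actin or GAPDH as loading control. Blots shown represent three independent experiments.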

[12] = biological target: Glycogen synthase kinase-3 beta (Rattus norvegicus) (UniProt P18266); test: Increase in GSK3 beta phosphorylation at Ser9 in amyloid beta-induced rat PC12 cells at 0.1 to 10 uM administered 1 hrs prior to amyloid beta challenge measured after 24 hrs by Western blotting pretreated with PI3K inhibitor LY294002 before compound addition; format: cell-based; settings: PC-12; how it was run: as §2
PC-12 [13] = test: Neuroprotective activity in amyloid beta-induced rat PC12 cells assessed as increase of Bcl-2 expression at 0.1 to 10 uM administered 1 hrs prior to amyloid beta challenge measured after 24 hrs by Western blotting; format: functional, cell-based
How it was run: (§3)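 Lysates (20 or 30 µg) were separated on 12% gels, blotted and probed with anti-Bcl-2 (1:200), with β-actin or GAPDH as loading control. Detection was by ECL.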

PC-12 [14] = test: Neuroprotective effect against amyloid beta-induced rat PC12 cells assessed as increase of Bcl-2 expression at 0.1 to 10 uM administered 1 hrs prior to amyloid beta challenge measured after 24 hrs by Western blotting pretreated with PI3K inhibitor LY294002 before compound addition; format: functional, cell-based; how it was run: as §3

COc1ccc(-c2cc(=O)c3c(O)cc(O[C@@H]4O[C@H](CO[C@@H]5O[C@@H](C)[C@H](O)[C@@H](O)[C@H]5O)[C@@H](O)[C@H](O)[C@H]4O)cc3o2)cc1 [ACACIIN]
Activity (PC-12 [1]): 7.32%
Activity (PC-12 [2]): Dose-dependent effect
inhibition [3]: Active
Activity (PC-12 [4]): 20.52%
Activity (PC-12 [5]): 11.57%
Activity (PC-12 [6]): Dose-dependent effect
inhibition (PC-12 [7]): Active
inhibition (PC-12 [8]): Dose-dependent effect
Activity (PC-12 [9]): Active
Activity [10]: inactive
Activity [11]: Active
Activity [12]: inactive
Activity (PC-12 [13]): Active
Activity (PC-12 [14]): inactive
